# bIAP inh – blocks bovine intestinal alkaline phosphatase activity | purified bovine IAP, CDP-star luminescence, 30 min | inhibition, % at 20 µM | 190,000 tested, under 10 active | AID 1019;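 active = over 50% inhibition of intestinal alkaline phosphatase at 20 µM in the single-dose screen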
#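 Assay system – bovine IAP enzyme · Quantity – bovine IAP at 1/65,000,000 final dilution · Detection – CDP-star luminescence signal · Times – 30 min reaction at room temperature · Also added – CDP-star substrate at 30 µM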
# mIAP inh – mouse IAP inhibition; purified mouse IAP, CDP-Star luminescence, 30 min; actives 0.2% (n = 330,000); inhibition, % at 10 µM; AID 2806;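 active = inhibition of at least 40% at 10 µM in the primary screen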;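 also: plate controls were DMSO with enzyme for no effect and no enzyme wells for full effect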
# hIAP block – blocks human intestinal alkaline phosphatase; actives 0.12% (n = 330,000); purified IAP, CDP-Star luminescence, 30 min; P09923; inhibition, % at 10 µM;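 active = inhibition reaching a set limit with compound at 10 µM in the primary screen, cut at about 35% in these data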;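 also: plate controls were DMSO wells with enzyme for no effect and no-enzyme buffer wells for full effect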
# Target sequence (P09923 whole entry, looked up): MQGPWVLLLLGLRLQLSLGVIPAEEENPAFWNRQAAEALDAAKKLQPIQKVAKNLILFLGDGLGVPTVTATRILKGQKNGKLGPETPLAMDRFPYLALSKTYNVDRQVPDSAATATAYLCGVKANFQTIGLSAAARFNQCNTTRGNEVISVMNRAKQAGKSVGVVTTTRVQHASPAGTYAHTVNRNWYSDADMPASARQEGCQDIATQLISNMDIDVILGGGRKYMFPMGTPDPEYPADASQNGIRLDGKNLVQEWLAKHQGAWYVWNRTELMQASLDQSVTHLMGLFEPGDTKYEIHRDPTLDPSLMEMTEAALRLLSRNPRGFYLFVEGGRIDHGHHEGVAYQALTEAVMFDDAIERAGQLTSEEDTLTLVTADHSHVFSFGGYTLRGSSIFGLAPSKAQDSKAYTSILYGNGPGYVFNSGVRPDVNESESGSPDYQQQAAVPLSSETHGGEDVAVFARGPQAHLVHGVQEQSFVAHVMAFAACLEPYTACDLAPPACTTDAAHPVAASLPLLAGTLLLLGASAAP
# bIAP activator – increases bovine intestinal alkaline phosphatase activity. activation factor at 20 µM. purified bovine IAP, CDP-star luminescence, 30 min; hits give high values; fold of DMSO-control signal, blank-subtracted. actives 0.17% (n = 200,000);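 active = activation factor of 2 or more at 20 µM, a signal rise over negative controls twice the positive control's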
# mIAP act – mouse IAP activation; muIAP, CDP-Star luminescence, 30 min; hits give high values; 1 = vehicle-only enzyme signal, 0 = enzyme-free wells; activation factor at 10 µM; actives 0.24% (n = 330,000);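 active = activation factor of at least 2 at 20 µM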
#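 System: mouse IAP enzyme. Reagent: CDP-Star chemiluminescent phosphatase substrate. Benchmarks: DMSO wells, no-enzyme wells. Times: 30 min enzyme-substrate-compound incubation at room temperature. Detection: luminescence from enzymatic CDP-Star hydrolysis. Doses: test compounds delivered from DMSO solution.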
# hIAP act – increases human intestinal alkaline phosphatase activity; AID 2524; actives 0.16% (n = 330,000); P09923; activation factor at 10 µM; purified human IAP, CDP-Star luminescence, 30 min; hits give high values; 1 = vehicle-only enzyme, 0 = enzyme-free background;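 active = activation factor of the enzyme at least 2-fold when tested at 20 µM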
# hIAP act confirm – human IAP activation confirmation | shares compounds with hIAP act | purified IAP, CDP-Star luminescence, 30 min; hits give low values | activation (%Activity, negative = activation), % at 8.3 µM | actives 10% (n = 880) | AID 434926;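 active = at least twofold enzyme activation in any of six single-dose repeats, which the averaged readout prints as negative percent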
# * hit, by the source's call; . = no result shown. A selection: hits, their analogues and other compounds. The true share with any hit is near 0.72%.
SMILES,bIAP inh,mIAP inh,hIAP block,bIAP activator,mIAP act,hIAP act,hIAP act confirm
O=C(NCCc1ccc(Cl)cc1)Nc1ccc(F)cc1,-14,-40,-11,1.1,1.4,1.1,.
Cc1ccccc1/C=N/n1c(-c2cc(-c3ccccc3)n[nH]2)n[nH]c1=S,.,-1,-104,.,1,2*,-3
CCCC(C(=O)NC1CCCC1)N(CC1CCCO1)C(=O)CNS(=O)(=O)c1ccccc1 (centres undefined),.,-10,-18,.,1.1,1.2,.
CCOC(=O)C1CCN(CC(O)COc2ccc(C(=O)CC)cc2)CC1 (centres undefined),-4,-4,36*,1,1,0.64,-27
COc1ccc(C(=O)N=C2CCC(C#N)=C3c4cc(OC)c(OC)cc4CCN23)cc1,34,-12,-106,0.7,1.1,2.1*,9
COc1ccccc1C(=O)NCC(=O)NCc1cc(=O)n(C)c(=O)n1C,.,6,39*,.,0.94,0.61,-5
CC1CCCCC1NC(=O)COC(=O)c1ccccc1NC(=O)c1ccco1 (centres undefined),-12,-2,82*,1.1,1,0.18,3
CC(C)=CCc1c(O)ccc(C2COc3c(CC=C(C)C)c(O)cc(O)c3C2=O)c1O (centres undefined),.,14,-11,.,0.86,1.1,.
CCOc1cccc(-c2nc(C(N)=O)c3[nH]c(=O)n(-c4cccc(Cl)c4)c3n2)c1O,-13,20,-296,1.1,0.8,4*,-75*
CCN(CC(=O)Nc1cccc(F)c1)Cc1nc2ccccc2c(=O)[nH]1,-78,-7,-43,1.8,1.1,1.4,.
CCOC(=O)c1c(-c2ccc(C)o2)csc1NC(=O)CN1CCCCC1,-6,15,8,1.1,0.85,0.92,.
Cc1ccc2oc(C(=O)Nc3nonc3C)c(C)c2c1,.,-4,38*,.,1,0.62,-20
Oc1c(N=Nc2ccccc2)sc2ccccc12,.,32,38*,.,0.68,0.62,14
Cc1cc2cc3c(cc2nc1SCC(=O)Nc1nc(C)c(C)s1)OCO3,4,4,-116,1,0.96,2.2*,44
O=C(COc1ccc2c3c(c(=O)oc2c1)CCCC3)N1CCN(c2ccccc2)CC1,.,4,37*,.,0.96,0.63,-27
CCCCCCN1C=CC(=C/C=C(\C#N)C(=O)OCC)C=C1,42,36,44*,0.6,0.64,0.56,-27
O=c1oc(-c2cccs2)nc2sc3c(c12)CCC3,3,0,-16,1,1,1.2,.
CCN(CC(=O)NCc1ccc(Cl)cc1)C(=O)CCC(=O)c1ccc(F)cc1,.,7,0,.,0.93,0.99,.
Cn1c(O)c(C2=c3ccccc3=NC2=O)[nH]c1=S,3,22,-10,1,0.78,1.1,.
O=C(Nc1ccc(OC(F)(F)F)cc1)NC1CCC(Oc2ccc(C(=O)O)cc2)CC1 (centres undefined),.,-33,-280,.,1.3,3.8*,-35
O=Nc1[nH]c(=O)c(/C=C(\O)c2ccccc2)nc1NO,.,15,-113,.,0.85,2.1*,-85*
CCn1c2ccccc2c2cc(NC(=O)c3coc(=O)c(Br)c3)ccc21,.,15,42*,.,0.85,0.58,39
O=C(CNC(=O)c1ccccc1)N=Nc1c(O)[nH]c2ccc(Br)cc12,.,2,-58,.,0.98,1.6,.
Cc1ccc(NC(=O)c2cc(C)nc3ccccc23)c(C)c1,.,-2,-1,.,1,1,.
CCc1ccccc1S(=O)(=O)c1c(C)cc(C)nc1Cl,.,-8,-5,.,1.1,1.1,.
SMILES,bIAP inh,mIAP inh,hIAP block,bIAP activator,mIAP act,hIAP act,hIAP act confirm
CCCOC(=O)c1ccc(Oc2c(-c3ccc(O)cc3O)n[nH]c2C)cc1,-48,-12,-132,1.5,1.1,2.3*,-62
Cc1ccc(NC(=O)NNC(=O)c2cc3ccccc3cc2O)cc1,.,4,-112,.,0.96,2.1*,-70*
Cc1nnc(SCC(=O)NCc2ccccc2)n1-c1ccccc1,6,-8,0,0.9,1.1,1,.
CCNS(=O)(=O)c1ccc(CCC(=O)N2CCCC2)cc1,.,-3,42*,.,1,0.58,4
Cn1cc(/C=C(\NC(=O)c2ccccc2Cl)C(=O)NCCN2CCOCC2)c2ccccc21,.,7,38*,.,0.93,0.62,14
O=C(Cn1cnc2c(oc3ccccc32)c1=O)N1CCCC1,-4,0,5,1,1,0.95,.
c1ccc(-c2nnc(CN3CCCCC3)o2)cc1,.,-16,-4,.,1.2,1,.
CC(C)Cn1c(-c2ccccc2)nc(=S)c2c1CCCC2,26,9,-4,0.7,0.91,1,.
COc1ccc(C(=O)Nc2ccccc2N2CCCC2)cc1S(=O)(=O)N1CCOCC1,.,6,3,.,0.94,0.97,.
Cc1[nH]n(-c2nc(-c3ccccc3F)cc(=O)[nH]2)c(=O)c1CCO,32,12,72*,0.7,0.88,0.28,-40*
COc1cc(/C=C2\SC(=S)N(NC(=O)c3cccnc3)C2=O)ccc1O,.,35,30,.,0.65,0.7,.
COc1ccccc1OCCC(=O)NNC(=O)c1ccccc1F,.,4,7,.,0.96,0.93,.
Cc1nc(C(=O)Nc2cc(F)cc(Cl)c2)sc1C1(C)CC(c2ccccc2)=NO1 (centres undefined),.,10,2,.,0.9,0.98,.
O=C(Nc1nccs1)c1nc[nH]c1C(=O)NCc1ccccc1,.,-7,-136,.,1.1,2.4*,-3
CCc1c(C(=O)NNC(=S)NCCc2ccccc2)csc1C,-1,5,-113,1,0.95,2.1*,-26
CC(C)Oc1ccc(C(=O)Nc2ncn[nH]2)cc1,.,-8,-101,.,1.1,2*,-65*
CC1CCC2(CC1)NC(=O)N(CC(=O)NCc1ccc(F)cc1)C2=O (centres undefined),.,-7,-9,.,1.1,1.1,.
CC(=O)N/N=C/c1cc(C(C)C)cc(/C=N/NC(C)=O)c1O,-43,11,-154,1.4,0.89,2.5*,-11
O=C(NC1CC2CCC(C1)N2C(=O)NC1CCCCC1)NC12CC3CC(CC(C3)C1)C2 (centres undefined),-87,-7,-1,1.9,1.1,1,.
COc1ccc(NC(=O)CCN2CCN(S(=O)(=O)c3cc(Cl)ccc3OC)CC2)cc1,4,6,36*,1,0.94,0.64,36
Cc1ccc(OCC(=O)Nc2cccc(O)c2)cc1C,-4,6,5,1,0.94,0.95,.
CCC1CCCCN1C1Sc2ccc(C(=O)OC)cc2NC1=O (centres undefined),-9,-8,-100,1.1,1.1,2*,-69*

# Compound activity deposited in PubChem BioAssay by Sanford-Burnham Center for Chemical Genomics.
